Measured values published in ChEMBL document CHEMBL3751847, “Novel naphtho[2,1-d]oxazole-4,5-diones as NQO1 substrates with improved aqueous solubility: Design, synthesis, and in vivo antitumor evaluation” (Bioorg Med Chem, 2016).
≈ marks a conversion by molar mass, not a printed value. Calls of active or inactive are those of the source. The calls are words filed in the database; no cut-off is given here.

Assays:
[1] = target: T1, NAD(P)H dehydrogenase [quinone] 1 (Homo sapiens, UniProt P15559); assay: Drug metabolism assessed as recombinant human NQO1-mediated NADPH oxidation to NADP+ per micromol of protein preincubated for 3 mins followed by NADPH addition measured at 2 s intervals for 5 mins by enzyme labelling instrument-based assay; type: ADME
Procedure, shortened: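 NADPH recycling assay: quinones 0.1–50 µmol·L-1 with recombinant human NQO1 1.4 µg/mL in 50 mmol·L-1 potassium phosphate pH 7.4, 3 min preincubation, reaction started with NADPH 400 µmol·L-1; A340 every 2 s for 5 min at 22–25 °C. Slopes from linear 20 s–1 min, compared with no-compound reactions; at least triplicate.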

[2] = Solubility of compound in diluted hydrochloric acid buffer solution at pH 3 at 25 deg C for 8 hrs; type: physicochemical
Procedure, shortened: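 Compounds shaken in diluted hydrochloric acid buffer at pH 3, 25 °C for 8 h.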

A549 [3] = assay: Cytotoxicity against human A549 cells expressing NQO1 after 2 hrs by MTT assay; type: functional, cell-based; settings: A549, 2 h
Procedure, shortened: (§1)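 MTT assay: cells in RPMI 1640 + 10% FBS seeded at 10,000 cells/mL, attached 16 h, exposed to compound in triplicate for 2 h, washed out, then grown 72 h at 37 °C, 5% CO2; MTT 4 h, formazan in DMSO, A560. Dicoumarol cotreatment 25 µmol·L-1 for 2 h. IC50 from semilog plots of percent control.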

A549 [4] = assay: Antitumor activity against human A549 cells xenografted in athymic nude mouse assessed as tumor proliferation rate at 30 mg/kg, iv administered every other day over 21 days relative to vehicle-treated control; type: functional
Procedure, shortened: (§2)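 Athymic nude mice (7–8 weeks) given 5 × 10^6 log-phase A549 cells in the flank; randomized at mean tumor ~100 mm3 (5 mice/group) to vehicle, 15 or 30 mg/kg test agent in dilute HCl buffer pH 3, or positive control in saline; tail-vein injection every other day for three weeks. Caliper volume = a × b²/2, measured daily; wet tumor weight after euthanasia. TGI from weight; T/C = RTV(treated)/RTV(control) × 100, RTV = VT/V0.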

[5] = target: T1, NAD(P)H dehydrogenase [quinone] 1; assay: Binding affinity to recombinant human NQO1 assessed as induction of ROS generation by measuring reduction of cytochrome C per min per mg of NQO1 by spectrophotometric analysis
Procedure, shortened: (§3)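 Superoxide via cytochrome c reduction at 550 nm: 30 µmol·L-1 cytochrome c, 0.2 mmol·L-1 NADPH, recombinant human NQO1 0.1–3.0 µg/mL, quinone 25 µmol·L-1 in 25 mmol·L-1 Tris-HCl pH 7.4 with 0.7 mg/mL BSA and 0.1% Tween-20; dicoumarol 25 µmol·L-1 where stated. Initial rates from linear 0–30 s; at least triplicate.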

A549 [6] = assay: Antitumor activity against human A549 cells xenografted in athymic nude mouse assessed as tumor growth inhibition at 30 mg/kg, iv administered every other day over 21 days relative to vehicle control; type: functional; settings: 504 h, read-out: TGI; procedure, shortened: as §2
[7] = Lipophilicity, log D of compound at pH 7.4; type: physicochemical; settings: buffer
Procedure, shortened: (§4)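 Neutral aqueous solubility and log D at pH 7.4 by Avdeef–Bucher potentiometric titration on a Gemini Profiler.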

[8] = Intrinsic aqueous solubility of compound by Avdeef-Bucher potentiometric titration assay; type: physicochemical; settings: aqueous solution; read-out: Intrinsic_solubility; procedure, shortened: as §4
[9] = target: T1, NAD(P)H dehydrogenase [quinone] 1; assay: Binding affinity to recombinant human NQO1 assessed as induction of ROS generation by measuring reduction of cytochrome C per min per mg of NQO1 by spectrophotometric analysis in presence of NQO1 inhibitor dicoumarol; procedure, shortened: as §3
Mus musculus [10] = assay: Toxicity in athymic nude mouse assessed as body weight loss at 15 to 30 mg/kg, iv administered every other day over 21 days relative to vehicle control; type: organism-based; settings: in vivo, 504 h
Procedure, shortened: (§5)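 A549 xenograft nude mice, 5/group, dosed 15 or 30 mg/kg by tail vein every other day for three weeks in dilute HCl buffer pH 3; vehicle group as reference. Body weight tracked over treatment; liver examined for toxic signs.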

A549 [11] = assay: Ratio of IC50 for human A549 cells expressing NQO1 in presence of NQO1 inhibitor dicoumarol to IC50 for human A549 cells expressing NQO1 in absence of NQO1 inhibitor dicoumarol; type: functional
Procedure, shortened: (§6)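 IC50 ratios from the 2 h-exposure/72 h MTT assay: A549 IC50 with 25 µmol·L-1 dicoumarol cotreatment divided by IC50 without; or H596 IC50 divided by A549 IC50.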

NCI-H596 = assay: Cytotoxicity against NQO1-deficient human NCI-H596 cells after 2 hrs by MTT assay; type: cell-based; settings: NCI-H596, 2 h; procedure, shortened: as §1
A549 [12] = assay: Cytotoxicity against human A549 cells expressing NQO1 after 2 hrs in presence of dicoumarol by MTT assay; type: functional, cell-based; settings: A549, 2 h; procedure, shortened: as §1
A549 [13] = assay: Antitumor activity against human A549 cells xenografted in athymic nude mouse assessed as tumor growth inhibition at 15 mg/kg, iv administered every other day over 21 days relative to vehicle control; type: functional, organism-based; procedure, shortened: as §2
A549 [14] = assay: Antitumor activity against human A549 cells xenografted in athymic nude mouse assessed as tumor volume at 30 mg/kg, iv administered every other day over 21 days (reference value: 1085.8 +/- 298.3 mm'3); type: functional; procedure, shortened: as §2
[15] = Selectivity ratio of IC50 for NQO1-deficient human NCI-H596 cells to IC50 for human A549 cells expressing NQO1; type: cell-based; procedure, shortened: as §6
[16] = Cytotoxicity against human L02 cells after 2 hrs by MTT assay; type: cell-based; settings: L02, 2 h; procedure, shortened: as §1
Mus musculus [17] = assay: Hepatotoxicity in athymic nude mouse at 15 to 30 mg/kg, iv administered every other day over 21 days relative to vehicle control; type: toxicity, organism-based; settings: in vivo, 504 h; procedure, shortened: as §5

T1 sequence (P15559 whole entry): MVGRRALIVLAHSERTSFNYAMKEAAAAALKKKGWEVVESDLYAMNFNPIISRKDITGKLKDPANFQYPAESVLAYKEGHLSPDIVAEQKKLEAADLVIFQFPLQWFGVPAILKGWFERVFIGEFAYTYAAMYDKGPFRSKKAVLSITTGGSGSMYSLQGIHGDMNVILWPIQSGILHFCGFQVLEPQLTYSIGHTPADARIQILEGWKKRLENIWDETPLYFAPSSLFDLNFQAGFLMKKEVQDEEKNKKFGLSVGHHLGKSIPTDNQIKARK

| Compound | Drug metabolism [1] | solubility at 8 h [2] | logD [7] | IC50 (A549 [3]) | also measured |
| --- | --- | --- | --- | --- | --- |
| COc1ccccc1NCc1nc2c(o1)-c1ccccc1C(=O)C2=O | 990 µmol/min | > 100 µg/mL | – | 11 µM | – |
| CC1(C)CCC2=C(O1)c1ccccc1C(=O)C2=O [LAPACHONE] | 1210 µmol/min | < 100 µg/mL | 2.85 | 3.7 µM | T/C (A549 [4]): 29.5%; Activity [5]: Active; inhibition in vivo at 30 mg/kg (A549 [6]): 70.1% |
| O=C1C(=O)c2nc(CNc3ccc(Cl)cc3)oc2-c2ccccc21 | 1522 µmol/min | < 100 µg/mL | 2.65 | 19 µM | solubility [8]: 38 µg/mL (≈ 112 µM) |
| O=C1C(=O)c2nc(CNc3cccc(F)c3)oc2-c2ccccc21 | 1391 µmol/min | < 100 µg/mL | 3.18 | 5.2 µM | solubility [8]: 44 µg/mL (≈ 137 µM) |
| Cc1ccc(NCc2nc3c(o2)-c2ccccc2C(=O)C3=O)cc1 | 968 µmol/min | > 100 µg/mL | – | 12 µM | – |
| CN(C)Cc1nc2c(o1)-c1ccccc1C(=O)C2=O | 939 µmol/min | > 100 µg/mL | – | 8.7 µM | – |
| O=C1C(=O)c2nc(CN3CCOCC3)oc2-c2ccccc21 | 686 µmol/min | > 100 µg/mL | – | 6.9 µM | – |
| COc1cccc(NCc2nc3c(o2)-c2ccccc2C(=O)C3=O)c1 | 955 µmol/min | > 100 µg/mL | – | 15 µM | – |

Now from value to compound, other results behind:

| Drug metabolism [1] | solubility at 8 h [2] | logD [7] | Compound | IC50 (A549 [3]) | also measured |
| --- | --- | --- | --- | --- | --- |
| 1063 µmol/min | > 100 µg/mL | – | COc1ccc(NCc2nc3c(o2)-c2ccccc2C(=O)C3=O)cc1 | 13 µM | – |
| 1360 µmol/min | > 500 µg/mL | 1.88 | O=C1C(=O)c2nc(CN3CCN(Cc4ccccc4)CC3)oc2-c2ccccc21 | 4.6 µM | solubility [8]: 125 µg/mL (≈ 323 µM); Activity [9]: Not Active; Activity (Mus musculus [10]): Non-toxic; Ratio IC50 (A549 [11]): >7; IC50 (NCI-H596): 57 µM; T/C (A549 [4]): 41.4%; IC50 (A549 [12]): 64 µM; TGI (A549 [13]): Active; Activity (A549 [14]): 440.8 mm3; Ratio IC50 [15]: > 12; Activity [5]: Active; IC50 [16]: 70 µM; inhibition in vivo at 30 mg/kg (A549 [6]): 55.6%; Activity (Mus musculus [17]): Non-toxic |
| 1139 µmol/min | > 100 µg/mL | – | O=C1C(=O)c2nc(CN3CCN(c4ccccc4)CC3)oc2-c2ccccc21 | 7.6 µM | – |
| 955 µmol/min | – | – | CCc1nc2c(o1)-c1ccccc1C(=O)C2=O | 7.6 µM | – |
| 1202 µmol/min | – | – | Cc1nc2c(o1)-c1ccccc1C(=O)C2=O | 20 µM | – |
